Data from ChEMBL document CHEMBL4765333, “Novel NO-releasing scopoletin derivatives induce cell death via mitochondrial apoptosis pathway and cell cycle arrest” (Eur J Med Chem, 2020).
Activity calls are given as the source filed them. No cut-off for these calls is given here.

Legend:
MCF7 = assay: Antiproliferative activity against human MCF7 cells assessed as inhibition of cell growth rate at 10 uM measured after 48 hrs by MTT assay; assay type: functional
In short: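 MCF-7 cells in DMEM with 10% FBS exposed to a single 10 µM concentration for 48 h. Read-out by MTT (0.5 mg/ml, 4 h, DMSO dissolution, A570). Inhibition rate given versus untreated control as mean ± SD, n = 3.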

MDA-MB-231 [1] = assay: Antiproliferative activity in human MDA-MB-231 cells assessed as inhibition of cell viability at 1.5 to 3 uM pretreated with 10 uM necroptosis inhibitor, necrostatin-1 followed by addition of compound and measured after 48 hrs by MTT assay; assay type: functional, cell-based; settings: dose 1.5-3 µM
In short: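 MDA-MB-231 cells pretreated 1 h with necrostatin-1 (10 µM) or Z-VAD-FMK (20 µM), then exposed to compound at 1.5, 2 and 3 µM for another 48 h. Inhibition rates by MTT; inhibitors alone also tested 48 h for viability. Mean ± SD, n = 3.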

MDA-MB-231 [2] = assay: Induction of apoptosis in human MDA-MB-231 cells assessed as necrotic cells at 1.5 uM after 24 hrs by Annexin V/propidium iodide based flow cytometric analysis (reference value: 0.019%); assay type: functional
In short: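 MDA-MB-231 cells (2×10^5/well) attached 24 h, then treated 24 h with 1, 1.5, 2 or 3 µM, DMSO as control. Cells harvested, PBS-washed, resuspended in binding buffer, stained with Annexin V and PI for 30 min at 37°C in the dark, and analysed by flow cytometry for quadrant percentages; three experiments.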

MDA-MB-231 [3] = assay: Induction of mitochondrial membrane potential depolarization in human MDA-MB-231 cells assessed as proportion of cells with depolarized MMP at 1.5 uM incubated for 18 hrs by JC-1 staining based flow cytometry (reference value: 0.72%); assay type: functional
MDA-MB-231 [4] = assay: Induction of apoptosis in human MDA-MB-231 cells assessed as downregulation of Bcl-2 expression at 1.5 to 6 uM measured after 8 hrs by Western blot analysis; assay type: functional, cell-based; settings: dose 1.5-6 µM
In short: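 MDA-MB-231 cells (8×10^5 per 60 mm dish) attached 24 h, then exposed 8 h to 1.5, 3 or 6 µM, DMSO as control. Lysates quantified by BCA; 30 µg protein run on 4–20% SDS-PAGE, transferred to PVDF, probed for Bcl-2, Bax, Bad, cleaved caspase-9, cleaved caspase-3 and PARP, with ECL detection. Densitometric relative levels; three experiments.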

MDA-MB-23 = assay: Inhibition of colony formation in human MDA-MB-231 cells incubated for 24 hrs followed by culturing in fresh medium for 10 days by crystal violet staining based assay; assay type: functional, cell-based; settings: dose 0.25-1 µM
In short: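 MDA-MB-231 seeded at 1.5×10^3 cells/well, 24 h attachment, then 24 h exposure to compound (0.25, 0.5, 1 µM) or DMSO; fresh medium for a further 10 days. Fixed in 4% paraformaldehyde 0.5 h at 4°C, crystal violet stained, dye dissolved in DMSO and absorbance read at 590 nm; performed three times.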

[5] = Induction of intracellular reactive oxygen species generation in human MDA-MB-231 cells assessed as proportion of FL1-H positive cells at 2 uM pretreated with ROS scavenger, NAC for 2 hrs prior to incubation with compound and measured after 24 hrs by DCFH-DA staining based flow cytometry analysis (reference value: 47.8%); assay type: functional, MDA-MB-23
In short: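 MDA-MB-231 seeded at 2×10^5 cells/well, grown 24 h, pretreated with NAC (2.5 mM) for 2 h, then given 2 µM compound for 24 h. Cells loaded with DCFH-DA 30 min at 37°C in the dark, washed in PBS, resuspended in serum-free medium and read by flow cytometry; three independent experiments.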

COc1cc2cc(N)c(=O)oc2cc1OCCCOc1no[n+]([O-])c1S(=O)(=O)c1ccccc1
inhibition at 10 µM (MCF7): 91.5% | Activity (MDA-MB-231 [1]): inactive | Activity (MDA-MB-231 [2]): 0.31% | Activity (MDA-MB-231 [3]): 17.7% | Activity (MDA-MB-231 [4]): Active | inhibition (MDA-MB-23): Dose-dependent effect | Activity [5]: 51%
